Reference: ChEMBL document CHEMBL5357066, “Development of Novel Membrane Disrupting Lipoguanidine Compounds Sensitizing Gram-Negative Bacteria to Antibiotics” (ACS Med Chem Lett, 2024)
In brackets after ≈: the same amount, converted by molar mass.

Tested on: Klebsiella pneumoniae
Assay: Antibacterial activity against Klebsiella pneumoniae M6 assessed as bacterial growth inhibition incubated for overnight by microbroth dilution method

SMILES	MIC
CCCCCCCCCCCCNC(=N)NCCCCN	> 128 µg/mL

Tested on: Pseudomonas aeruginosa
Assay: Antibacterial activity against Pseudomonas aeruginosa NCTC 13437 assessed as bacterial growth inhibition incubated for overnight by microbroth dilution method
Format: functional
Summary of the method: (§1)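 Broth microdilution in Tryptic Soy Broth. DMSO stocks were diluted in TSB as 2-fold series. Overnight TSB cultures were back-diluted to OD 0.01 and mixed 1:1 with compound. Incubation was overnight at 37 °C. MIC was the lowest concentration without visible growth (<0.1 OD600). DMSO vehicle was checked at equivalent concentrations.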

SMILES	MIC
CCCCCCCCCCCCNC(=N)NCCCCN	64 µg/mL (≈ 214 µM)

Tested on: Acinetobacter baumannii
Assay: Synergistic antibacterial activity against Acinetobacter baumannii ATCC 17978 assessed as rifampicin MIC at <=0.25 times MIC incubated for overnight by microbroth dilution checkerboard assay
Format: functional
Summary of the method: (§2)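 Checkerboard microdilution under MIC conditions (TSB, overnight, 37 °C). Two-fold series of each agent were combined on one plate before bacteria were added, and single-agent MICs were measured on the same plate. FIC = sum of combination MIC/alone MIC for each agent, taken from the most synergistic well. Three independent repeats, mean ± SD. ≤0.5 was taken as strong synergy and 0.5–<1 as weak.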

SMILES	MIC
CCCCCCCCCCCCNC(=N)NCCCCN	≤ 0.125 µg/mL

Tested on: Pseudomonas aeruginosa
Assay: Antibacterial activity against Pseudomonas aeruginosa PAO1 assessed as bacterial growth inhibition incubated for overnight by microbroth dilution method
Format: functional
Summary of the method: as §1

SMILES	MIC
CCCCCCCCCCCCNC(=N)NCCCCN	> 128 µg/mL

Tested on: Staphylococcus aureus
Assay: Antibacterial activity against methicillin resistant Staphylococcus aureus USA 300 assessed as bacterial growth inhibition incubated for overnight by microbroth dilution method
Format: functional
Summary of the method: (§3)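 Microbroth dilution in Tryptic Soy Broth. DMSO stocks were diluted in TSB as 2-fold series. Overnight TSB cultures were back-diluted to OD 0.01 and mixed 1:1 with compound. Incubation was overnight at 37 °C. MIC is the lowest concentration with no visible growth (<0.1 OD600). DMSO at equivalent concentrations was checked.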

SMILES	MIC
CCCCCCCCCCCCNC(=N)NCCCCN	4 µg/mL (≈ 13.4 µM)

Tested on: Escherichia coli
Assay: Antibacterial activity against Escherichia coli NCTC 12923 assessed as bacterial growth inhibition incubated for overnight by microbroth dilution method
Format: functional
Summary of the method: as §1

SMILES	MIC
CCCCCCCCCCCCNC(=N)NCCCCN	16 µg/mL (≈ 53.6 µM)

Tested on: Enterococcus faecalis
Assay: Antibacterial activity against vancomycin resistant Enterococcus faecalis NCTC 12201 assessed as bacterial growth inhibition incubated for overnight by microbroth dilution method
Format: functional
Summary of the method: as §3

SMILES	MIC
CCCCCCCCCCCCNC(=N)NCCCCN	16 µg/mL (≈ 53.6 µM)

Tested on: Pseudomonas aeruginosa
Assay: Synergistic antibacterial activity against Pseudomonas aeruginosa PAO1 assessed as fold change in rifampicin MIC at <=0.25 times MIC incubated for overnight by microbroth dilution checkerboard assay relative to rifampicin alone
Format: functional
Summary of the method: (§4)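 Checkerboard microdilution in Tryptic Soy Broth, run like the MIC assay. Overnight TSB cultures were back-diluted to OD 0.01 and added 1:1 to the combined two-fold series of both agents, then incubated overnight at 37 °C. Growth/no-growth was called at <0.1 OD600. MICs alone were read on the same plates. FIC index came from the most synergistic well; three independent repeats, mean ± SD.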

SMILES	fold change (FC)
CCCCCCCCCCCCNC(=N)NCCCCN	>=4

Tested on: Acinetobacter baumannii
Assay: Antibacterial activity against Acinetobacter baumannii AYE assessed as bacterial growth inhibition incubated for overnight by microbroth dilution method
Format: functional
Summary of the method: as §1

SMILES	MIC
CCCCCCCCCCCCNC(=N)NCCCCN	> 128 µg/mL

Tested on: Klebsiella pneumoniae
Assay: Synergistic antibacterial activity against Klebsiella pneumoniae NCTC 13368 assessed as rifampicin MIC at <=0.25 times MIC incubated for overnight by microbroth dilution checkerboard assay
Format: functional
Summary of the method: as §2

SMILES	MIC
CCCCCCCCCCCCNC(=N)NCCCCN	0.25 µg/mL

Tested on: Klebsiella pneumoniae
Assay: Synergistic antibacterial activity against […] Klebsiella pneumoniae M6 assessed as rifampicin MIC at <=0.25 times MIC incubated for overnight by microbroth dilution checkerboard assay
Format: functional
Summary of the method: (§5)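 Checkerboard run under the MIC conditions (TSB, overnight, 37 °C). Antibiotic and lipoguanidine 2-fold series were combined on one plate before bacteria were added. Growth/no-growth was scored as for the MIC (<0.1 OD600). Single-agent MICs were measured on the same plates. Three independent repeats were done.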

SMILES	MIC
CCCCCCCCCCCCNC(=N)NCCCCN	≤ 0.125 µg/mL

Tested on: Staphylococcus aureus
Assay: Antibacterial activity against methicillin resistant Staphylococcus aureus NCTC 13616 assessed as bacterial growth inhibition incubated for overnight by microbroth dilution method
Format: functional
Summary of the method: as §3

SMILES	MIC
CCCCCCCCCCCCNC(=N)NCCCCN	4 µg/mL (≈ 13.4 µM)

Tested on: Escherichia coli
Assay: Synergistic antibacterial activity against Escherichia coli NCTC 12923 assessed as fold change in rifampicin MIC at <=0.25 times MIC incubated for overnight by microbroth dilution checkerboard assay relative to rifampicin alone
Format: functional
Summary of the method: as §2

SMILES	fold change (FC)
CCCCCCCCCCCCNC(=N)NCCCCN	>=4

Tested on: Acinetobacter baumannii
Assay: Synergistic antibacterial activity against Acinetobacter baumannii AYE assessed as rifampicin MIC at <=0.25 times MIC incubated for overnight by microbroth dilution checkerboard assay
Format: functional
Summary of the method: as §2

SMILES	MIC
CCCCCCCCCCCCNC(=N)NCCCCN	≤ 0.125 µg/mL

Tested on: Enterococcus faecium
Assay: Antibacterial activity against vancomycin resistant Enterococcus faecium NCTC 12204 assessed as bacterial growth inhibition incubated for overnight by microbroth dilution method
Format: functional
Summary of the method: as §3

SMILES	MIC
CCCCCCCCCCCCNC(=N)NCCCCN	16 µg/mL (≈ 53.6 µM)

Tested on: Escherichia coli
Assay: Synergistic antibacterial activity against Escherichia coli NCTC 12923 assessed as rifampicin MIC at <=0.25 times MIC incubated for overnight by microbroth dilution checkerboard assay
Format: functional
Summary of the method: as §2

SMILES	MIC
CCCCCCCCCCCCNC(=N)NCCCCN	≤ 0.125 µg/mL

Tested on: Acinetobacter baumannii
Assay: Antibacterial activity against Acinetobacter baumannii ATCC 17978 assessed as bacterial growth inhibition incubated for overnight by microbroth dilution method
Format: functional
Summary of the method: as §1

SMILES	MIC
CCCCCCCCCCCCNC(=N)NCCCCN	128 µg/mL (≈ 429 µM)

Tested on: Acinetobacter baumannii
Assay: Synergistic antibacterial activity against Acinetobacter baumannii AYE assessed as bacterial growth inhibition incubated for overnight in presence of PBMN by microbroth dilution method relative to control
Format: functional
Summary of the method: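 Adapted broth microdilution in TSB. The test compound was in a 2-fold dilution series, with PMBN added at a fixed 30 µg/mL. Bacteria at OD 0.02 were added, and plates were incubated overnight at 37 °C. Growth/no growth was read as for the MIC (<0.1 OD600).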

SMILES	inhibition (INH)
CCCCCCCCCCCCNC(=N)NCCCCN	<20%

Tested on: Staphylococcus aureus
Assay: Antibacterial activity against methicillin sensitive Staphylococcus aureus 1199B assessed as bacterial growth inhibition incubated for overnight by microbroth dilution method
Format: functional
Summary of the method: as §3

SMILES	MIC
CCCCCCCCCCCCNC(=N)NCCCCN	4 µg/mL (≈ 13.4 µM)

Tested on: Staphylococcus aureus
Assay: Antibacterial activity against methicillin sensitive Staphylococcus aureus ATCC 9144 assessed as bacterial growth inhibition incubated for overnight by microbroth dilution method
Format: functional
Summary of the method: as §3

SMILES	MIC
CCCCCCCCCCCCNC(=N)NCCCCN	2 µg/mL (≈ 6.7 µM)

Tested on: Pseudomonas aeruginosa
Assay: Synergistic antibacterial activity against Pseudomonas aeruginosa PAO1 assessed as rifampicin MIC at <=0.25 times MIC incubated for overnight by microbroth dilution checkerboard assay
Format: functional
Summary of the method: as §4

SMILES	MIC
CCCCCCCCCCCCNC(=N)NCCCCN	≤ 0.125 µg/mL

Tested on: Acinetobacter baumannii
Assay: Synergistic antibacterial activity against Acinetobacter baumannii ATCC 17978 assessed as fold change in rifampicin MIC at <=0.25 times MIC incubated for overnight by microbroth dilution checkerboard assay relative to rifampicin alone
Format: functional
Summary of the method: as §2

SMILES	fold change (FC)
CCCCCCCCCCCCNC(=N)NCCCCN	>=4

Tested on: Enterococcus faecalis
Assay: Antibacterial activity against vancomycin sensitive Enterococcus faecalis NCTC 775 assessed as bacterial growth inhibition incubated for overnight by microbroth dilution method

SMILES	MIC
CCCCCCCCCCCCNC(=N)NCCCCN	8 µg/mL (≈ 26.8 µM)

Tested on: Pseudomonas aeruginosa
Assay: Synergistic antibacterial activity against Pseudomonas aeruginosa NCTC 13437 assessed as fold change in rifampicin MIC at <=0.25 times MIC incubated for overnight by microbroth dilution checkerboard assay relative to rifampicin alone
Format: functional
Summary of the method: as §4

SMILES	fold change (FC)
CCCCCCCCCCCCNC(=N)NCCCCN	>=4

Tested on: Klebsiella pneumoniae
Assay: Synergistic antibacterial activity against Klebsiella pneumoniae NCTC 13368 assessed as fold change in rifampicin MIC at <=0.25 times MIC incubated for overnight by microbroth dilution checkerboard assay relative to rifampicin alone
Format: functional
Summary of the method: as §5

SMILES	fold change (FC)
CCCCCCCCCCCCNC(=N)NCCCCN	>=4

Tested on: Acinetobacter baumannii
Assay: Synergistic antibacterial activity against Acinetobacter baumannii AYE assessed as fold change in rifampicin MIC at <=0.25 times MIC incubated for overnight by microbroth dilution checkerboard assay relative to rifampicin alone
Format: functional
Summary of the method: as §2

SMILES	fold change (FC)
CCCCCCCCCCCCNC(=N)NCCCCN	>=4

Tested on: Klebsiella pneumoniae
Assay: Antibacterial activity against ESBL Klebsiella pneumoniae NCTC 13368 assessed as bacterial growth inhibition incubated for overnight by microbroth dilution method

SMILES	MIC
CCCCCCCCCCCCNC(=N)NCCCCN	> 128 µg/mL

Tested on: Pseudomonas aeruginosa
Assay: Synergistic antibacterial activity against Pseudomonas aeruginosa NCTC 13437 assessed as rifampicin MIC at <=0.25 times MIC incubated for overnight by microbroth dilution checkerboard assay
Format: functional
Summary of the method: as §4

SMILES	MIC
CCCCCCCCCCCCNC(=N)NCCCCN	≤ 0.125 µg/mL
